{
  "source": "ChEMBL document CHEMBL5696442",
  "about": "“Discovery of type II inhibitors of TGFβ-activated kinase 1 (TAK1) and mitogen-activated protein kinase kinase kinase kinase 2 (MAP4K2)” (J Med Chem, 2015)",
  "key": {"[1]": {"molecular_target": "Cyclin-dependent kinase 6 (Homo sapiens) (UniProt Q00534)", "sequence (Q00534 whole entry)": "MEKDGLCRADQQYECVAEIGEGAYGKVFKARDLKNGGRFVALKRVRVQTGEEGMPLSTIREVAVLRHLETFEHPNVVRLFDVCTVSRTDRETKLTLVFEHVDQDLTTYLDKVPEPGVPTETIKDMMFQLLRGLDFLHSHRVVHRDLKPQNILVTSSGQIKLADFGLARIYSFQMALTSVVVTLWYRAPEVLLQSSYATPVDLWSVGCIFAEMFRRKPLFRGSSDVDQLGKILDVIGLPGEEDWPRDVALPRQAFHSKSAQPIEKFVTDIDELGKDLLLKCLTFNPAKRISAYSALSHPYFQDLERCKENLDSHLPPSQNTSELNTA", "test": "Inhibition of CDK6 Lys2 labeling site in human Huh-7 cells at 1 uM by KiNativ Profiling analysis relative to control", "format": "cell-based"}, "[2]": {"molecular_target": "T1, Mitogen-activated protein kinase kinase kinase kinase 2 (Homo sapiens) (UniProt Q12851)", "T1 sequence (whole entry)": "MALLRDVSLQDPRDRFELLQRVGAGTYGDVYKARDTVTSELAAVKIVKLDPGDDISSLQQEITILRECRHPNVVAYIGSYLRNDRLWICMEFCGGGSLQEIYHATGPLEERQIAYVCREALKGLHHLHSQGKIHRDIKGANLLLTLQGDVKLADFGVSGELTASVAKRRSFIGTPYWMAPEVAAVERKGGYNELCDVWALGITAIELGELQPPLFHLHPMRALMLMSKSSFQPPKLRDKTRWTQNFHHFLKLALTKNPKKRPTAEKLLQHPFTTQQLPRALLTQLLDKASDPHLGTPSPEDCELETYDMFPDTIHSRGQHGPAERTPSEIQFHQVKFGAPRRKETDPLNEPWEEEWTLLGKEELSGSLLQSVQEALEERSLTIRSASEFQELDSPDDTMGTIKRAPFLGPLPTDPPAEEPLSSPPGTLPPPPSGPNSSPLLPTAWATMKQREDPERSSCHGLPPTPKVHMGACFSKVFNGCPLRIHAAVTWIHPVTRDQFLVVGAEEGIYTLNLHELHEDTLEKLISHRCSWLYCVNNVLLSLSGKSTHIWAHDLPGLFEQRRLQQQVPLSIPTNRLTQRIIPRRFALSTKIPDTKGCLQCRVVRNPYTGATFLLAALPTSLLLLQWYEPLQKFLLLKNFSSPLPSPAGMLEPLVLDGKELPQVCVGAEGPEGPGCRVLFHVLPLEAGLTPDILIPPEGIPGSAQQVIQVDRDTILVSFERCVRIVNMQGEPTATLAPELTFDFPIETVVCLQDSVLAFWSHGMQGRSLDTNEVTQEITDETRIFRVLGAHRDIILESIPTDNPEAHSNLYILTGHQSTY", "test": "Inhibition of MAP4K2 (unknown origin) at 1 uM by Ambit Kinomescan binding assay relative to control; values are per cent of control"}, "[3]": {"molecular_target": "T2, Phosphatidylinositol 4,5-bisphosphate 3-kinase catalytic subunit delta isoform (Homo sapiens) (UniProt O00329)", "T2 sequence (whole entry)": "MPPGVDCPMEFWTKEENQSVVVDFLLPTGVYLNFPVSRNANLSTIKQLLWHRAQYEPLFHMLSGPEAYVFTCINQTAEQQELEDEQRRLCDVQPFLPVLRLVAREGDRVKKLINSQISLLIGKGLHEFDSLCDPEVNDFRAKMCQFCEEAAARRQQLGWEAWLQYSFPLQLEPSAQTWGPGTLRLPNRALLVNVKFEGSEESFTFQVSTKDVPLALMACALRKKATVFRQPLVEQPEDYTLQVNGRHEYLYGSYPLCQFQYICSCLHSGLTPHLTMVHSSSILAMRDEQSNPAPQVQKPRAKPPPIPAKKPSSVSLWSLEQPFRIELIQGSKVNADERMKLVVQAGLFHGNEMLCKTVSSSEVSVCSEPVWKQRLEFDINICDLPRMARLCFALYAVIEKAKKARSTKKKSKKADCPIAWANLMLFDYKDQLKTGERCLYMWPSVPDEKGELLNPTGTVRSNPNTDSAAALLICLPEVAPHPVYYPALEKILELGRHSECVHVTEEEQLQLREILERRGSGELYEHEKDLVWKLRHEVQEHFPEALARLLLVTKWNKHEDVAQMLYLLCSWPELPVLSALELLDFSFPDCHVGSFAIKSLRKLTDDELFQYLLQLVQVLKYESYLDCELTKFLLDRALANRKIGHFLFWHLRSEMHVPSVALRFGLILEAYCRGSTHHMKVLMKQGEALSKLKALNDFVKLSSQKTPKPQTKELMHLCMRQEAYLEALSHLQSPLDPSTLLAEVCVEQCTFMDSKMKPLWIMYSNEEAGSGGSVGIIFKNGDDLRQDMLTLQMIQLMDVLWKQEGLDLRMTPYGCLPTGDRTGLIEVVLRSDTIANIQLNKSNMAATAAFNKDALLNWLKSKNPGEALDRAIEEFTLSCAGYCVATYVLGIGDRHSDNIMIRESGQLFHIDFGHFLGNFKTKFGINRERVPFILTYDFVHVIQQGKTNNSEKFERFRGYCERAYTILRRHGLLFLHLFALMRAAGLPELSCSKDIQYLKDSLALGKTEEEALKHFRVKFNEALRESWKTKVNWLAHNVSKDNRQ", "test": "Inhibition of PIK3CD ATP labeling site in human A-375 cells at 5 uM by KiNativ Profiling analysis relative to control", "format": "cell-based"}, "[4]": {"molecular_target": "Protein-tyrosine kinase 6 (Homo sapiens) (UniProt Q13882)", "sequence (Q13882 whole entry, looked up)": "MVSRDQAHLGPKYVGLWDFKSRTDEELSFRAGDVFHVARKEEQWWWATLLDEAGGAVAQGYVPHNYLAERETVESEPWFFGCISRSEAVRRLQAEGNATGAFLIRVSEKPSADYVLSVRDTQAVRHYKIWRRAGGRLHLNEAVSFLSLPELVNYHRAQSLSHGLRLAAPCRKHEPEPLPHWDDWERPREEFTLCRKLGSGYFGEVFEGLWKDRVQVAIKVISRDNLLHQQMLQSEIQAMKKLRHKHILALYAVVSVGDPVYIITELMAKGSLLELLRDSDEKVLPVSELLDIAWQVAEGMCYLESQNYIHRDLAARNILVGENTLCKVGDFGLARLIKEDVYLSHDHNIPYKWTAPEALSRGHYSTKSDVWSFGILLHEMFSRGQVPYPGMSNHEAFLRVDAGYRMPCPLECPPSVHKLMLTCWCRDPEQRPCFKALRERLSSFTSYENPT", "test": "Inhibition of BRK (unknown origin) at 10 uM by Ambit Kinomescan binding assay relative to control"}, "[5]": {"molecular_target": "Mitogen-activated protein kinase 14 (Homo sapiens, UniProt Q16539)", "sequence (Q16539 whole entry)": "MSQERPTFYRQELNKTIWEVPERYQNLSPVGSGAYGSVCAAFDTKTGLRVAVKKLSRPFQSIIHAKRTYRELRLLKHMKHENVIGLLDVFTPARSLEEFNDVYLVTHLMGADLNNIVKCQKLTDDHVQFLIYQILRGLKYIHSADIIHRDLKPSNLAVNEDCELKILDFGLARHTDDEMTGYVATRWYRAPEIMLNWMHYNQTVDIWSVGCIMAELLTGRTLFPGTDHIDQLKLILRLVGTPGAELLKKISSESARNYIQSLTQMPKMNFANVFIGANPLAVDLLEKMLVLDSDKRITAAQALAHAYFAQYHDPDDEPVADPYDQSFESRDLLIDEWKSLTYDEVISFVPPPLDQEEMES", "test": "Inhibition of p38alpha K2 labeling site in human Huh-7 cells at 1 uM by KiNativ Profiling analysis relative to control", "format": "cell-based"}, "[6]": {"system": "Tyrosine-protein kinase ABL1 (Homo sapiens), P00519 [Q252H]", "test": "Inhibition of ABL1 Q252H mutant (unknown origin) at 10 uM by Ambit Kinomescan binding assay relative to control"}, "[7]": {"molecular_target": "Rho-associated protein kinase 2 (Homo sapiens) (UniProt O75116)", "sequence (O75116 whole entry, looked up)": "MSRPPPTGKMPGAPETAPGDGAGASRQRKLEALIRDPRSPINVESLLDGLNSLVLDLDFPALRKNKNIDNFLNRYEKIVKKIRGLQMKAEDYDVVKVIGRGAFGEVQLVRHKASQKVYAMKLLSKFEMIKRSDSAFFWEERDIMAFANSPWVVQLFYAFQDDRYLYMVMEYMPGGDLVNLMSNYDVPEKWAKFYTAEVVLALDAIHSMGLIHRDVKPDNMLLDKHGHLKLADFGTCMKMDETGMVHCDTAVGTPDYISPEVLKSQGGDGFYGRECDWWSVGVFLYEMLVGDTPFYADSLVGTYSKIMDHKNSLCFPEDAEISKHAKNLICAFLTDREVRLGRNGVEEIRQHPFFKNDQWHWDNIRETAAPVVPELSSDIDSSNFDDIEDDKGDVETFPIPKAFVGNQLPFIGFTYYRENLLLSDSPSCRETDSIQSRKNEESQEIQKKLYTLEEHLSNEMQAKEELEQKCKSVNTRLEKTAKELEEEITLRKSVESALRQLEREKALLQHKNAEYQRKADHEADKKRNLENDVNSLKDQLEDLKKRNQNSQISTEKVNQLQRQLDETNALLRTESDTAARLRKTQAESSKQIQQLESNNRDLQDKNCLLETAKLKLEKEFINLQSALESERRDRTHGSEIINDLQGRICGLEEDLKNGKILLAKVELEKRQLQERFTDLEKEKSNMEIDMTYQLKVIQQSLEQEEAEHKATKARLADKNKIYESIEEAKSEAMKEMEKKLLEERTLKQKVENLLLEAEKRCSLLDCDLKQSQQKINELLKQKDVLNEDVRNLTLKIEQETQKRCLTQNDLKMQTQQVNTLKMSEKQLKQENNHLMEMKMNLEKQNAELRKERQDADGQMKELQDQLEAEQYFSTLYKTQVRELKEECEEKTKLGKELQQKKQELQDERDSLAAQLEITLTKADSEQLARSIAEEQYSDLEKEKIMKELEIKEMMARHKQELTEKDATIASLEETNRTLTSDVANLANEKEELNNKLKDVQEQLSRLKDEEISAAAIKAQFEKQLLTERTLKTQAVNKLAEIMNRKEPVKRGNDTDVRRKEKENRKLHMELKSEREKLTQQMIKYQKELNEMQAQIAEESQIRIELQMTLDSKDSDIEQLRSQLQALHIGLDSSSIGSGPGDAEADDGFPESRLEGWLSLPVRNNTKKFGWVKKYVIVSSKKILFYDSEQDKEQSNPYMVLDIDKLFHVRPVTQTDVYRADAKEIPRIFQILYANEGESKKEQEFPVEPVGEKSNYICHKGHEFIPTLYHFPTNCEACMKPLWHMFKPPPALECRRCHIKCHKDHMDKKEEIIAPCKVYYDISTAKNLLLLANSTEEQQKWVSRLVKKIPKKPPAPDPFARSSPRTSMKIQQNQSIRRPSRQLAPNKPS", "test": "Inhibition of ROCK2 Lys2 labeling site in human A-375 cells at 0.5 uM by KiNativ Profiling analysis relative to control", "format": "cell-based", "in_short": "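Live A375 melanoma cells treated with compound at 5 or 0.5 μM, then lysed. Lysate kinases were labeled with a lysine-reactive ATP or ADP-biotin probe. Inhibition was read as protection of labeling sites from the probe.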"}, "[8]": {"molecular_target": "Bone morphogenetic protein receptor type-1A (Homo sapiens) (UniProt P36894)", "sequence (P36894 whole entry)": "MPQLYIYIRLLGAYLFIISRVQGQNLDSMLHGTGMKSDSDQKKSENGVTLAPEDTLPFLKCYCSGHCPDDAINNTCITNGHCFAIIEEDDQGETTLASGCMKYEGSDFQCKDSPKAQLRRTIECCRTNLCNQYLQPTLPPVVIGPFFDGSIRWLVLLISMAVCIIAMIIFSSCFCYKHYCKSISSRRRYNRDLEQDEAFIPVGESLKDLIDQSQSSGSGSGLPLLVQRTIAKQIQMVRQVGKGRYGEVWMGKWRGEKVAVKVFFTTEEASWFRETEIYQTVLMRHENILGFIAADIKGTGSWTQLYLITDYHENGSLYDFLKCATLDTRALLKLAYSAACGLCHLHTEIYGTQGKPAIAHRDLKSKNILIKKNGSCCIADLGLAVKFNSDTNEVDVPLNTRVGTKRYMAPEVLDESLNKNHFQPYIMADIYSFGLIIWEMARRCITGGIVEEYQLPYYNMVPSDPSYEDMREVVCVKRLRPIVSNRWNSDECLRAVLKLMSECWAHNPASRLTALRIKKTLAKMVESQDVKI", "test": "Inhibition of BMPR1A (unknown origin) at 10 uM by Ambit Kinomescan binding assay"}, "[9]": {"test": "Inhibition of Wnk1/2/3 K2 labeling site in human Huh-7 cells at 1 uM by KiNativ Profiling analysis relative to control", "conditions": "condition cancer"}},
  "note": "Activity calls are given as the source filed them. No cut-off for these calls is given here.",
  "data": [
    {"compound": "CNc1cc(Oc2cc(C(=O)Nc3cc(N4CCN(C)CC4)cc(C(F)(F)F)c3)ccc2C)ncn1", "values": [
      {"measurement": "inhibition", "setting": "[1]", "value": 24.4, "unit": "%"}
    ]},
    {"compound": "CCN1CCN(Cc2ccc(NC(=O)c3ccc(C)c(/C=C/c4cnc5[nH]ccc5c4OC)c3)cc2C(F)(F)F)CC1", "values": [
      {"measurement": "percent of control", "setting": "[2]", "value": 3.2, "unit": "%"},
      {"measurement": "inhibition", "setting": "[3]", "value": 21.3, "unit": "%"}
    ]},
    {"compound": "CCN1CCN(Cc2ccc(NC(=O)c3ccc(C)c(Oc4ccnc5[nH]ccc45)c3)cc2C(F)(F)F)CC1", "values": [
      {"measurement": "inhibition", "setting": "[4]", "value": 28, "unit": "%"},
      {"measurement": "inhibition", "setting": "[5]", "value": 7.1, "unit": "%"},
      {"measurement": "inhibition", "setting": "[6]", "value": 0.4, "unit": "%"},
      {"measurement": "inhibition", "setting": "[7]", "value": 2.3, "unit": "%"},
      {"measurement": "inhibition", "setting": "[8]", "value": "inactive"},
      {"measurement": "inhibition at 1 µM", "setting": "[9]", "value": -17.1, "unit": "%"}
    ]}
  ]
}
